Experimental data published in article PMC11937985 (Journal of Clinical Pharmacology, 2024).
Read-outs that look alike come from different tables or passages of the source.

Columns and labels:
[1] = Safety and tolerability assessment in the phase 1 study; type: in vivo, human
Procedure, shortened: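 Healthy postmenopausal smokers and nonsmokers received oral test compound 30 mg on Day 1 after a 10-h fast. Oral fluvoxamine 50 mg was given on Day 3 evening, twice daily on Days 4–9, and on Day 10 morning. On Day 7 the test compound was co-dosed fasted. AEs were recorded from consent to end of study, in all subjects dosed at least once.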

[2] = fezolinetant 45 mg, pooled 12-week data, cited from earlier work
[3] = type: in vitro ADME, human; settings: preliminary assay; rate of degradation could not be determined precisely
[4] = 20‐ to 60‐mg dose range; cited from earlier work
[5] = type: in vivo, human
[6] = fezolinetant + fluvoxamine vs fezolinetant alone

SMILES | dizziness (TEAE), subjects reporting ([1]; 18 subjects) | erythema (TEAE), subjects reporting ([1]; 18 subjects) | orthostatic intolerance (TEAE), subjects reporting ([1]; 18 subjects) | subjects with TEAE considered drug related by the investigator ([1]; 18 subjects) | LS mean difference in VMS frequency versus placebo ([2]; current smokers) | LS mean difference in VMS frequency versus placebo ([2]; former/never smokers) | metabolic stability [3] | subjects with TEAEs, overall ([1]; all treatment periods, 18 TEAEs, 18 subjects enrolled) | safety and tolerability ([1]; single oral 30-mg dose of fezolinetant co-administered with fluvoxamine, healthy postmenopausal women) | dose dependence of Cmax and total exposure (AUC) [4] | Tmax ([5]; female, human, plasma, oral, 30 mg) | tmax, Median [min–max] ([5]; fezolinetant 30 mg + fluvoxamine, nonsmoker n = 9) | tmax, Median [min–max] ([5]; fezolinetant 30 mg + fluvoxamine, smoker n = 9) | tmax, Median [min–max] ([5]; fezolinetant 30 mg alone, nonsmoker n = 9) | tmax, Median [min–max] ([5]; fezolinetant 30 mg alone, smoker n = 9) | increase in half-life on co-administration with fluvoxamine [5, 6] | increase in total exposure on co-administration with fluvoxamine [5, 6] | exposure decrease by smoking ([5]; smokers vs nonsmokers)
COCCCC/C(=N\OCCN)c1ccc(C(F)(F)F)cc1 [fluvoxamine] | one subject | 11.1% | one subject | 5.6% | – | – | – | – | – | – | – | – | – | – | – | – | – | –
Cc1nsc(-c2nnc3n2CCN(C(=O)c2ccc(F)cc2)[C@@H]3C)n1 [Fezolinetant] | – | – | – | – | −3.48 | −2.32 | highly stable | 44.4% | safe and well tolerated | increased linearly | 1 h | 1.50 [1.00‐4.00] h | 1.50 [1.48‐4.00] h | 1.00 [0.983‐2.00] h | 1.00 [1.00‐1.50] h | ~5.6 fold | approximately 9 fold | about 50%
